Results pooled from the literature.
Compare with care: the assays were run in different laboratories.
Mode: inhibitor
CDK2: Cyclin-dependent kinase 2 (CDK2, Homo sapiens, UniProt P24941)
PARP2: Poly [ADP-ribose] polymerase 2 (PARP2, Homo sapiens, UniProt Q9UGN5)

Compound | target | assay | setting | IC50 [nM]
CC(=O)C(=O)N(CC(C)C)NC(=O)[C@H](Cc1ccccc1)NC(=O)[C@H](CC(C)C)NC(=O)[C@H](CCc1ccccc1)NC(=O)OCc1ccccc1 | Cathepsin B (CTSB, Homo sapiens, UniProt P07858) | enzyme activity, fluorescence | pH 6 | 31500
Cc1n[nH]c2ccc3nc(-c4ccc(C(=O)NCCN(C)C)cc4)c4c(c3c12)CCC(F)(F)C4 | CDK2 | enzyme activity |  | 594
Cn1cc(C2=C(c3cn(CCCSC(=N)N)c4ccccc34)C(=O)NC2=O)c2ccccc21 | Mitogen-activated protein kinase kinase kinase kinase 1 (MAP4K1, Homo sapiens, UniProt Q92918) | enzyme activity |  | 54.4
Cc1ccc(Cn2nnc3c4ccc(F)cc4c(=O)[nH]c32)cc1 | PARP2 | enzyme activity |  | > 10000
CC(=O)N1C(=O)NC(C)=C(C(=O)OCc2ccccc2)C1c1cccc([N+](=O)[O-])c1 (racemic) | Voltage-dependent L-type calcium channel subunit alpha-1C (Cacna1c, Rattus norvegicus, UniProt P22002) | ion current, patch clamp |  | 2600
CCCCCn1nnc2c3ccc(F)cc3c(=O)[nH]c21 | PARP2 | enzyme activity |  | > 10000
CN(C)CCNC(=O)c1ccc(-c2nc3ccc4[nH]ncc4c3c3c2CCCCC3)cn1 | CDK2 | enzyme activity |  | 210
NC(=O)c1cccnc1 | Nicotinamide N-methyltransferase (NNMT, Homo sapiens, UniProt P40261) | enzyme activity in cells |  | > 31600
O=c1[nH]c2c(nnn2Cc2ccccc2)c2ccc(F)cc12 | PARP2 | enzyme activity |  | > 10000
CN(C)CCNC(=O)c1ccc(-c2nc3ccc4[nH]ncc4c3c3c2CC(C)(C)CC3)cc1 | CDK2 | enzyme activity |  | 145
CCc1ccc(Cn2nnc3c4ccc(F)cc4c(=O)[nH]c32)cc1 | PARP2 | enzyme activity, fluorescence |  | > 10000
Cc1cc(O)c(-c2ccc([C@@H](C)CN(C)C)cc2)c2c1[nH]c(=O)c1sccc12 | Cyclin-dependent kinase 8, with cyclin C (CDK8, Homo sapiens, UniProt P49336) | enzyme activity |  | > 1000
